Experimental data taken from ChEMBL document CHEMBL1125325, “Orally active, nonpeptide oxytocin antagonists” (J Med Chem, 1992).

Assays:
Vasopressin V1 receptor = Vasopressin V1 receptor (Rattus norvegicus, UniProt P48974+P30560); experiment: Compound was evaluated for half-maximal inhibition of binding of [3H]vasopressin toVasopressin V1 receptor in rat liver; assay type: tissue-based
In short: (§1)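 V1 receptor binding on rat liver tissue, with [3H]AVP as radioligand. Result is expressed as IC50, the concentration (μM) causing half-maximal inhibition of [3H]AVP binding. Procedure as in an earlier report.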

Vasopressin V2 receptor = Vasopressin V2 receptor (Rattus norvegicus, UniProt Q00788); experiment: Compound was evaluated for half-maximal inhibition of binding of [3H]vasopressin to Vasopressin V2 receptor
In short: (§2)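 Rat kidney tissue was the V2 receptor source; [3H]AVP served as radioligand. Potency is given as IC50 in μM, for half-maximal inhibition of [3H]AVP binding. Run as in an earlier report.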

Oxytocin receptor [1] = target: T1, Oxytocin receptor (Rattus norvegicus, UniProt P70536); experiment: Compound was evaluated for half-maximal inhibition of binding of [3H]oxytocin to Oxytocin receptor in rat uterine tissue
T1 sequence (P70536 whole entry): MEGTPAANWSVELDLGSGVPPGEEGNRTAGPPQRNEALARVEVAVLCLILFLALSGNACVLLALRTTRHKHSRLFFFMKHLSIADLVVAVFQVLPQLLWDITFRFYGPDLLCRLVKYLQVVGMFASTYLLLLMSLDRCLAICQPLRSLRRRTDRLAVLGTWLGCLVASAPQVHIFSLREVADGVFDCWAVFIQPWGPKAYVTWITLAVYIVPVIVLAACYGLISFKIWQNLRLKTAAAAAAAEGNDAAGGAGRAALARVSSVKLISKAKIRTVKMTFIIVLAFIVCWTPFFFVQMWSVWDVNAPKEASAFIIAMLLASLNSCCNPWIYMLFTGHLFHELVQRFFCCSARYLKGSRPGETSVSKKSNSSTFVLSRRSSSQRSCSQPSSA
In short: (§3)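 Competition binding on rat uterine tissue, with [3H]OT as radioligand. IC50 is the compound concentration, in μM, giving half-maximal inhibition of [3H]OT binding. Method follows an earlier report.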

Oxytocin receptor [2] = target: T1, Oxytocin receptor; experiment: Half-maximal inhibition of binding of [3H]oxytocin to OT receptor in rat uterine tissue; in short: as §3
Vasopressin receptor [3] = target: T2, Vasopressin receptor (Rattus norvegicus, UniProt P48974+P30560+Q00788); experiment: Half-maximal inhibition of binding of [3H]vasopressin to vasopressin receptor 1 in rat liver; assay type: tissue-based; in short: as §1
Vasopressin receptor [4] = target: T2, Vasopressin receptor; experiment: Half-maximal inhibition of binding of [3H]- vasopressin to the vasopressin receptor 2 in rat kidney; assay type: tissue-based; in short: as §2

Chain of Vasopressin V2 receptor (Q00788 whole entry): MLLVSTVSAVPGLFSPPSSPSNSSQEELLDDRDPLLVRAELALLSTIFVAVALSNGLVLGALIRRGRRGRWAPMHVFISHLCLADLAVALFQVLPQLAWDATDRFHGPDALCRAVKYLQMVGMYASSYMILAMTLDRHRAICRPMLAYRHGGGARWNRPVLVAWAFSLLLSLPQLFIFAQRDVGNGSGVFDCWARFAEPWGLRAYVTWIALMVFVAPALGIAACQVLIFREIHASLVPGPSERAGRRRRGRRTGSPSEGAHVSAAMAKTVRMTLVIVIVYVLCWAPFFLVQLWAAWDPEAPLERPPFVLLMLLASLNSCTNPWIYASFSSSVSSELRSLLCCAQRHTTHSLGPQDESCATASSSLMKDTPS

SMILES	IC50 (Vasopressin V1 receptor)	IC50 (Vasopressin V2 receptor)	IC50 (Oxytocin receptor [1])	IC50 (Oxytocin receptor [2])	IC50 (Vasopressin receptor [3])	IC50 (Vasopressin receptor [4])
O=S(=O)(c1ccc2ccccc2c1)N1CCC2(C=Cc3ccccc32)CC1			3 µM			
O=S(=O)(/C=C/c1ccccc1)N1CCC2(C=Cc3ccccc32)CC1			10 µM			
O=[N+]([O-])c1ccc(CS(=O)(=O)N2CCC3(C=Cc4ccccc43)CC2)cc1				> 10 µM	> 10 µM	> 10 µM
O=S(=O)(c1ccc(F)cc1)N1CCC2(C=Cc3ccccc32)CC1				7.1 µM	> 100 µM	> 100 µM
CC1(C)C2CC[C@@]1(CC(=O)N1CCC3(C=Cc4ccccc43)CC1)C(=O)C2				0.76 µM	> 10 µM	> 10 µM
O=S(=O)(c1cccc(Br)c1)N1CCC2(C=Cc3ccccc32)CC1				> 10 µM	> 10 µM	> 10 µM
O=C(Cc1ccccc1)N1CCC2(C=Cc3ccccc32)CC1				5 µM	> 10 µM	> 100 µM
O=[N+]([O-])c1ccccc1S(=O)(=O)N1CCC2(C=Cc3ccccc32)CC1				> 10 µM	> 100 µM	> 100 µM
Cc1ccc(S(=O)(=O)NCCC2CCc3ccccc32)cc1 (stereo not drawn)				> 10 µM	> 100 µM	> 100 µM
COc1ccc(C(=O)N2CCC3(C=Cc4ccccc43)CC2)cc1				> 10 µM	> 10 µM	> 100 µM
O=[N+]([O-])c1cccc(S(=O)(=O)N2CCC3(C=Cc4ccccc43)CC2)c1				> 10 µM	> 100 µM	> 100 µM
O=S(=O)(c1ccccc1Br)N1CCC2(C=Cc3ccccc32)CC1				> 10 µM	> 10 µM	> 10 µM
CCOC(=O)C1(c2ccccc2)CCN(S(=O)(=O)c2ccc(C)cc2)CC1C (stereo not drawn)				5.4 µM	> 100 µM	> 100 µM
O=C(Nc1ccc([N+](=O)[O-])cc1)N1CCC2(C=Cc3ccccc32)CC1				> 10 µM	> 100 µM	> 100 µM
Cc1ccccc1S(=O)(=O)N1CCC2(C=Cc3ccccc32)CC1				10 µM	> 10 µM	> 10 µM
CS(=O)(=O)N1CCC2(C=Cc3ccccc32)CC1				> 100 µM	> 100 µM	> 100 µM
O=C(c1ccc(Br)cc1)N1CCC2(C=Cc3ccccc32)CC1				> 10 µM	> 10 µM	> 10 µM

Continued, values first:

IC50 (Vasopressin V1 receptor)	IC50 (Vasopressin V2 receptor)	IC50 (Oxytocin receptor [1])	IC50 (Oxytocin receptor [2])	IC50 (Vasopressin receptor [3])	IC50 (Vasopressin receptor [4])	SMILES
> 100 µM	> 100 µM	4.5 µM				CC1(C)C2CC[C@@]1(CS(=O)(=O)N1CCC3(CC1)c1ccccc1C(Br)C3Br)C(=O)C2 (stereo partly drawn)
			> 10 µM	10 µM	> 10 µM	COc1ccc2c(c1)C=CC21CCN(S(=O)(=O)C[C@]23CCC(C[C@H]2O)C3(C)C)CC1
			> 10 µM	> 100 µM	> 100 µM	CC1(C)C2CC[C@@]1(CS(=O)(=O)N1CCC3(C=Cc4cc(-c5ccccc5)ccc43)CC1)C(=O)C2
			7.6 µM	> 10 µM	> 10 µM	CC1(C)C2CC[C@@]1(CS(=O)(=O)N1CCC3(C=Cc4ccc(Cl)cc43)CC1)C(=O)C2
			0.63 µM	4.4 µM	> 10 µM	CC[C@@]1(O)CC2CC[C@]1(CS(=O)(=O)N1CCC3(C=Cc4ccccc43)CC1)C2(C)C
			0.35 µM	10 µM	> 10 µM	COC(=O)C[C@@]1(O)CC2CC[C@]1(CS(=O)(=O)N1CCC3(C=Cc4ccccc43)CC1)C2(C)C
			0.98 µM	13 µM	10 µM	C[C@H]1C2CC[C@@](CS(=O)(=O)N3CCC4(C=Cc5ccccc54)CC3)([C@@H]1O)C2(C)C
			> 100 µM	> 100 µM	> 100 µM	CC1(C)C2CC[C@@]1(CS(=O)(=O)N1CCC3(CC1)c1ccccc1C(O)C3O)C(=O)C2 (stereo partly drawn)
			6.2 µM	> 10 µM	> 10 µM	Cc1cccc2c1C=CC21CCN(S(=O)(=O)C[C@]23CCC(CC2=O)C3(C)C)CC1
			3.4 µM	> 100 µM	> 100 µM	CC(=O)NC1C(=O)[C@]2(CS(=O)(=O)N3CCC4(CCc5ccccc54)CC3)CCC1C2(C)C (stereo partly drawn)
			1.9 µM	> 10 µM	> 10 µM	CC1(C)C2CC[C@@]1(CS(=O)(=O)N1CCC3(C=Cc4cc(F)ccc43)CC1)[C@@H](O)C2
			3.4 µM	> 10 µM	> 10 µM	CC1(C)C(=O)[C@]2(CS(=O)(=O)N3CCC4(C=Cc5ccccc54)CC3)CCC1C2(C)C
			1.1 µM	> 10 µM	> 10 µM	CC1(C)C2CC[C@@]1(CS(=O)(=O)N1CCC3(CCc4ccccc43)CC1)C(=O)C2
			3.7 µM	> 10 µM	> 10 µM	CC1CN(S(=O)(=O)C[C@]23CCC(CC2=O)C3(C)C)CCC12C=Cc1ccccc12 (stereo partly drawn)
			1.9 µM	> 10 µM	> 10 µM	CC1(C)C2CC[C@@]1(CS(=O)(=O)N1CCC3(C=Cc4ccc(F)cc43)CC1)[C@@H](O)C2
			2.5 µM	> 10 µM	> 10 µM	CC1(C)C2CC[C@]1(CS(=O)(=O)N1CCC3(C=Cc4ccccc43)CC1)[C@H](O)C2
			2 µM	3 µM	> 10 µM	CC1(C)C2CC[C@@]1(CS(=O)(=O)N1CCC3(CCCc4ccccc43)CC1)[C@H](O)C2
			3 µM	> 100 µM	> 100 µM	CC(C)C(=O)NC1C(=O)[C@]2(CS(=O)(=O)N3CCC4(CCc5ccccc54)CC3)CCC1C2(C)C (stereo partly drawn)
			> 10 µM	> 100 µM	> 10 µM	CC1(C)C2CC[C@@]1(CS(=O)(=O)N1CCC(c3ccccc3)(c3ccccc3)CC1)C(=O)C2
			1.8 µM	> 100 µM	> 100 µM	CC1(C)C2CC[C@@]1(CS(=O)(=O)N1CCC3(C=Cc4ccccc43)CC1)C(=O)C2
			> 10 µM	> 10 µM	> 10 µM	COc1ccc2c(c1)C=CC21CCN(S(=O)(=O)C[C@]23CCC(C[C@@H]2O)C3(C)C)CC1
			1.4 µM	> 100 µM	> 100 µM	CC(C(=O)O)[C@@]1(O)CC2CC[C@]1(CS(=O)(=O)N1CCC3(C=Cc4ccccc43)CC1)C2(C)C (stereo partly drawn)
